Tests used:
[1] = test system: Trypanosoma brucei brucei; test: In vitro inhibitory concentration against blood stream Trypanosoma brucei brucei AT1 wild type incubated for 72 h at 37 degree C; format: functional, organism-based
Summary of the method: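 Wild-type T. b. brucei trypomastigotes, tested alongside the P2 knockout (TbAT1-/-). Alamar Blue viability assay used to derive IC50 values.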

[2] = test system: Trypanosoma brucei brucei; test: In vitro inhibitory concentration against blood stream Trypanosoma brucei brucei AT1 knockout mutant with a non functional P2 transporter incubated for 72 h at 37 degree C; format: organism-based
Summary of the method: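 Bloodstream T. b. brucei trypomastigotes, wild type or P2 transporter knockout (TbAT1-/-), were tested side by side. Viability was read by Alamar Blue fluorescence and IC50 values were determined.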

[3] = test system: Trypanosoma brucei rhodesiense; test: Inhibitory concentration in vitro against blood stream Trypanosoma brucei rhodesiense incubated for 72 hr at 37 degree C; format: functional, organism-based
Summary of the method: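 T. b. rhodesiense STIB900 trypomastigotes, a 1982 human isolate from Tanzania, grown in minimum essential medium with 2-mercaptoethanol and 15% heat-inactivated horse serum. Drug dilutions 90 to 0.123 μg/mL, 72 h at 37 °C, 5% CO2.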

L6 = test: Concentration causing cytotoxicity to 50% of L-6 rat skeletal myoblasts; format: functional, cell-based
Summary of the method: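 L-6 rat skeletal myoblasts run in the same Alamar Blue assay as the trypanosome screen. Serial dilutions spanning 90 to 0.123 μg/mL, 72 h at 37 °C under 5% CO2, then Alamar Blue for a further 2–4 h. Fluorescence read at ex 536/em 588 nm and expressed as % of control to give IC50.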

Trypanosoma cruzi [4] = test: In vitro inhibitory concentration against intracellular amastigotes of Trypanosoma cruzi in rat skeletal myoblasts incubated for 37 degree C for 4 days; format: functional, organism-based; conditions: 96 h
Summary of the method: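 L-6 myoblasts seeded at 2000 cells/well in RPMI 1640 with 10% FBS and 2 mM L-glutamine. After 24 h, 5000 T. cruzi Tulahuen C2C4 (LacZ) trypomastigotes added with serial drug dilution. Incubated 4 days at 37 °C in 5% CO2, then CPRG/Nonidet added.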

Mus musculus [5] = test: In vivo antitrypanosomal activity at a dose of 4*20 mg/kg, i.p., in mice infected with Trypanosoma brucei brucei STIB 795 strain; 0/4; format: functional
Mus musculus [6] = test: In vivo antitrypanosomal activity at a dose of 4*20 mg/kg, i.p., in mice infected with Trypanosoma brucei brucei STIB 795 strain, measured as survival days (control 7 days); format: functional
Trypanosoma cruzi [7] = test: In vivo percent inhibition of compound at a dose of 50 mg/kg, i.p., for 5 doses in mice infected with Trypanosoma cruzi; conditions: ip
Trypanosoma cruzi [8] = test: In vivo activity at a dose of 50 mg/kg, i.p., for 5 doses in mice infected with Trypanosoma cruzi, measured as survival days (control 13 days); conditions: route intraperitoneal
Leishmania donovani = test: Inhibitory concentration in vitro against intracellular amastigotes of Leishmania donovani in mouse peritoneal macrophages incubated for 96 hr at […]; tox is toxic to macrophages

CN(C)c1nc(N)nc(N/N=C/c2ccc([N+](=O)[O-])o2)n1 gave an IC50 [1] of 5.36 µM, an IC50 [2] of 3.09 µM and an IC50 [3] of 0.053 µM. It also gave an IC50 (L6) of 110 µM, an IC50 (Trypanosoma cruzi [4]) of 0.29 µM and a Cured/Infected (Mus musculus [5]) of 0. The Survival (Mus musculus [6]) was 18.3 days, the inhibition in vivo at 50 mg/kg (Trypanosoma cruzi [7]) was 45% and the Survival (Trypanosoma cruzi [8]) was 14 days. For the same molecule, the IC50 (Leishmania donovani) was “Toxic”.

Source: ChEMBL document CHEMBL1141164, “Design and synthesis of a series of melamine-based nitroheterocycles with activity against Trypanosomatid parasites” (J Med Chem, 2005)
